Most compounds without a hit are left out; they make up all but 1.9% or so of the library.
Scp1 inh = blocks human Scp-1 phosphatase activity | Q9GZU7 | Recombinant Scp1, phosphopeptide, malachite green phosphate absorbance | inhibition, % at 20 µM | 340,000 compounds, 0.88% hits | AID 493091;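 active = inhibition above about 50% at 20 µM, limit read from the data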
Target sequence (Q9GZU7 76-261 limits assumed): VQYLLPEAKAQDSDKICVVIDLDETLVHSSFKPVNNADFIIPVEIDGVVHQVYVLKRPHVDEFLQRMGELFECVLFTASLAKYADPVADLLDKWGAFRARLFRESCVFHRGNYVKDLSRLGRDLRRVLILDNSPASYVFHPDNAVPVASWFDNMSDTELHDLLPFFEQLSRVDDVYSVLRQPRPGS
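Incubation: 45 min enzyme reaction at room temperature / System: truncated SCP-1 phosphatase (76-261aa) / Reagent: Phospho 17-mer peptide substrate / Buffer or medium: Acidic Tris acetate buffer with magnesium and detergent / Signal: absorbance at 630 nm / Doses: one concentration, 20 µM, with 1.0% DMSO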
LMPTP block = LMPTP (human) inhibition. recombinant LMPTP-A, OMFP fluorogenic substrate, fluorescence intensity. inhibition, % at 20 µM. 360,000 compounds, 0.22% hits;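 active = compounds that cut the enzyme signal by at least half of the control window in the single-dose screen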
Target sequence (P24666 whole entry, looked up): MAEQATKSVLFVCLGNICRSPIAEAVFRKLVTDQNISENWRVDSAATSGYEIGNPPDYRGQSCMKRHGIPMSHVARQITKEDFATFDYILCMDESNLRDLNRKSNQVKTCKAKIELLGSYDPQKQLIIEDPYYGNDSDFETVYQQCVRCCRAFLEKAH
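Test system: LMPTP-A, protein tyrosine phosphatase of low molecular weight; Input: 0.625 nM enzyme; Incubation: 50 min dark incubation at room temperature; Signal: endpoint fluorescence intensity from OMFP dephosphorylation; Read-out basis: % inhibition versus control wells.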
SUMO1 PPI mod = SUMO1-SIM interaction modulation | P63165 | SUMO1 binding to a labelled peptide, TR-FRET, 1 h | inhibition, % at 20 µM | 360,000 compounds, 0.33% hits | AID 602429; in the data active = inhibition above about 37%
Target sequence (P63165 whole entry, looked up): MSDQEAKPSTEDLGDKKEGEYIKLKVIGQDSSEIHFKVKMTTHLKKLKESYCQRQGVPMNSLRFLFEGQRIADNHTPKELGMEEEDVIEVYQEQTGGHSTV
UBC9 SUMO inh = SUMOylation inhibition. P63279. HTRF SUMOylation assay, SAE1/SAE2 + UBC9, in vitro. inhibition, % at 35 µM. 290,000 compounds, 0.36% hits; in the data active = inhibition above about 50%, passing the limit was not always enough; inconclusive = no clear call, values can overlap the other calls
Target sequence (P63279 whole entry, looked up): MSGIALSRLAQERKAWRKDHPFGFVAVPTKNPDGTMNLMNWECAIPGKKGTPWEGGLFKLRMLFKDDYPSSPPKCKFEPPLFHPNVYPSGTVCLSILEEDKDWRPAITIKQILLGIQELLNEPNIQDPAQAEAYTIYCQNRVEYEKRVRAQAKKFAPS
STEP inh = blocks human striatal-enriched tyrosine phosphatase | P54829 | recombinant STEP, OMFP fluorogenic substrate, fluorescence | inhibition, % at 20 µM | 360,000 compounds, 0.25% hits | AID 588621;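 active = inhibition at 20 µM, scaled per plate between control wells, above about 37%, limit read from the data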
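System: STEP phosphatase, cell-free reaction; Buffer or medium: Bis-Tris pH 6.0 buffer with DTT, detergent; Incubation: 20 min at room temperature, dark; Measured by: fluorescence, 480/540 nm.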
DNMT1 inh = inhibitors of human DNMT1 | P26358 | DNMT1 molecular beacon, Hinp1I cleavage, fluorescence | inhibition (reported as % activation of signal), % at 10 µM | 360,000 compounds, 0.83% hits | AID 588458; in the data active = inhibition above about 50%
Each line names hits and unclear results; the compound was inactive in the other large screens.

Cc1[nH]n(-c2ccccc2)c(=S)c1C=Nc1cccc([N+](=O)[O-])c1	Scp1 inh 87
Cc1ccc(C2=NNC(=O)C(c3c[nH]c4ccccc34)C2)cc1 (stereo not drawn)	SUMO1 PPI mod 55
O=C(CN1C(=O)c2ccccc2S1(=O)=O)Nc1cccc(S(=O)(=O)N2CCCCC2)c1	none (no result: UBC9 SUMO inh)
O=C(COC(=O)/C=C/c1cccc(Cl)c1)Nc1ccc2[nH]c(=O)[nH]c2c1	none (no result: UBC9 SUMO inh)
Cc1cccc(NC(=O)c2cc(S(=O)(=O)N3CCc4ccccc43)cn2C)c1C	none
CCN1CCN(C2=CC3=CC(=C(C#N)C#N)CCC3CC2)CC1 (stereo not drawn)	DNMT1 inh active
CCOc1cc(/C=C2\C(=O)N(c3ccc(C(N)=O)cc3)N=C2C)ccc1OC(=O)c1cccs1	SUMO1 PPI mod 75
CCCCn1c(N)c(N(CCOC)C(=O)c2ccc(-n3c(C)ccc3C)cc2)c(=O)[nH]c1=O	none (no result: UBC9 SUMO inh)
COc1cccc2c1NC(C(=O)O)C1CC=CC21 (stereo not drawn)	Scp1 inh 74, LMPTP block 52, SUMO1 PPI mod 52, UBC9 SUMO inh 95, STEP inh 70, DNMT1 inh 98
Cc1c(CCC(=O)NCCC(=O)O)c(=O)oc2c(C)c3oc4c(c3cc12)CCCC4	none
CC(C)(C)NC(=O)CSc1nc(O)cc(=O)[nH]1	none
c1cc(-c2cc3c(o2)CCCC3OCCN2CCOCC2)cs1 (stereo not drawn)	none (no result: Scp1 inh, UBC9 SUMO inh, STEP inh, DNMT1 inh)
CCS(=O)(=O)N1CCC(C(=O)Nc2ccccc2OC)CC1	none
Nc1ccc(NC(=O)c2ccc(C(=O)Nc3ccc(N)cc3)cc2)cc1	SUMO1 PPI mod 59
O=[N+]([O-])c1cc(S(=O)(=O)Nc2ccccc2)ccc1NCc1ccccc1	none
Nc1nonc1-c1nc2ccccc2n1CC(=O)O	none
CCC(=O)NCc1cc(-c2nn(C)c(=O)c3ccccc23)ccc1C	none
CC1=Nc2nc(N3CCCCC3)c(C#N)c3c4c(nc(c23)N1)N(c1ccc(C(C)C)cc1)C(=O)C4	UBC9 SUMO inh 60
COc1c(C)oc2cc(O)ccc2c1=O	UBC9 SUMO inh 50.2
CC1CCN(C(=O)CN2C(=O)NC(c3ccccc3)(c3ccccc3)C2=O)CC1	none (no result: UBC9 SUMO inh)
O=C(O)C1Nc2c(O)cc(Cl)c([N+](=O)[O-])c2C2C=CCC12 (stereo not drawn)	Scp1 inh 62, LMPTP block 91, SUMO1 PPI mod 104, UBC9 SUMO inh 99, STEP inh 97, DNMT1 inh 89
O=C(Cc1ccc(-n2c(=O)c3ccccc3n(Cc3ccc(F)cc3)c2=O)cc1)NCC1CCCO1 (stereo not drawn)	SUMO1 PPI mod 40
Fc1cccc(F)c1/C=C/c1ccc2ccccc2n1	none
CCCC(=O)OCCNc1cc(SCc2ccco2)c2nonc2c1[N+](=O)[O-]	UBC9 SUMO inh 89.8
c1coc(-c2nc(-c3ccco3)c(-c3ccco3)nc2-c2ccco2)c1	Scp1 inh 93, LMPTP block 82, SUMO1 PPI mod 83, UBC9 SUMO inh inconclusive, STEP inh 94, DNMT1 inh 117
Cc1ccc2c(c1)c(/C=C/c1cc[n+](C)cc1)c(C)n2C	Scp1 inh 53.8
O=C(NCc1nnc2c(C(F)(F)F)cc(Cl)cn12)c1cccs1	none
N#Cc1c(N)c(C#N)c(-c2ccc3c(c2)OCO3)c2c1CCCC2	SUMO1 PPI mod 44
CNc1ccc2c3c(cccc13)C(=O)N(C)C2=O	DNMT1 inh active
O=c1c2c(-c3ccccc3)csc2nc2c3ccccc3c(NCCN3CCOCC3)nn12	SUMO1 PPI mod 64.2
CC(=O)c1ccc2c(c1)C1C=CCC1C(C(=O)O)N2 (stereo not drawn)	Scp1 inh 75, SUMO1 PPI mod 60, UBC9 SUMO inh 78, STEP inh 70, DNMT1 inh 91
O=C(O)Cn1nncc1-c1ccc(C(F)(F)F)cc1	none (no result: Scp1 inh, UBC9 SUMO inh)
Cc1ccc2c(c1)C1C=CCC1C(C(=O)O)N2 (stereo not drawn)	UBC9 SUMO inh 60 (no result: Scp1 inh, LMPTP block, SUMO1 PPI mod, STEP inh, DNMT1 inh)
CCN(CC)c1ccc(NC(=O)CSc2nc(C)cc(=O)[nH]2)cc1	none
Cc1nc(NC(=O)COC(=O)/C=C/c2ccco2)c(Cl)cc1Cl	none (no result: UBC9 SUMO inh)
C[n+]1c(-c2ccccc2)cc2c(=Cc3ccc([N+](=O)[O-])cc3)c3ccccc3n21	DNMT1 inh 52 (no result: UBC9 SUMO inh)
C[n+]1cccc(C(=O)[O-])c1	none (no result: UBC9 SUMO inh)
CCN(CC)c1ccc(C(NC(C)=O)NC(C)=O)cc1	none
O=C(Nc1cccc(-c2nn[nH]n2)c1)c1csc2c1CCCC2	none
CCCN(CCC)C(=O)CC(c1ccc(F)cc1)c1ccco1 (stereo not drawn)	STEP inh 48.1
COc1ccc2nc(-n3c(O)c(C4=c5ccccc5=NC4=O)[nH]c3=S)sc2c1	Scp1 inh 84.9
Cc1ccc(C(=O)Nc2sc3c(c2C(=O)NCc2ccco2)CCCC3)cc1	UBC9 SUMO inh 73
Cc1cc[n+](Cc2ccccc2)c(N)c1	none (no result: UBC9 SUMO inh)
O=C1S/C(=C\C=C\c2ccco2)C(=O)N1c1ccc(O)cc1	none
COc1ccc2nc(C)cc(SCC(=O)N/N=C/c3ccc(O)c(O)c3)c2c1	LMPTP block 57
Cn1cnnc1SCC(=O)Nc1ncc([N+](=O)[O-])s1	Scp1 inh 74.7, DNMT1 inh 83.7 (no result: UBC9 SUMO inh)
COc1ccc(N(CC(=O)Nc2ccc(Cc3ccncc3)cc2)S(=O)(=O)c2ccccc2)cc1	none
CCOC(=O)C1=C(COc2ccccc2)NC(=O)NC1c1ccc(Cl)cc1 (stereo not drawn)	SUMO1 PPI mod 69
CC(=O)N(/N=C1\Sc2ccccc2C1=O)c1cccc(C)c1	DNMT1 inh 51
CC[n+]1ccc2cc(OC)c(OC)cc2c1Cc1ccc(OC)c(OC)c1	Scp1 inh 96
COc1ccccc1NC(=O)CSc1ccc(-c2ccc(-n3cccn3)cc2)nn1	none (no result: UBC9 SUMO inh)
CN(C)c1ccc(C=c2c3cc(O)ccc3n3c2cc(-c2ccccc2)[n+]3C)cc1	LMPTP block 94, SUMO1 PPI mod 69 (no result: UBC9 SUMO inh)
COC(=O)CSc1nc(C)cc(N2CCOCC2)n1	none
O=C(O)c1cccc(-n2cccc2/C=C2/NC(=O)N(c3ccc(Cl)cc3)C2=O)c1	Scp1 inh 81, LMPTP block 81, SUMO1 PPI mod 106, UBC9 SUMO inh 90, STEP inh 94, DNMT1 inh 87
COc1ccc(C(=O)/C(C#N)=N/Nc2cccc([N+](=O)[O-])c2)cc1	none
C=CCNC(=S)NN(c1ccccc1)c1ccccc1	none
CN1CCN(C2=CC3=CC(=C(C#N)C#N)CCC3CC2)CC1 (stereo not drawn)	DNMT1 inh active
COc1cc(O)c(C(CC(=O)N2CCCC(C)C2)c2ccc3c(c2)OCO3)c(OC)c1 (stereo not drawn)	none
